Test results as given in ChEMBL document CHEMBL1275361, “Synthesis and evaluation of 5-substituted 9-hydroxypyrrolo[3,4-c]carbazole-1,3(2H,6H)-diones as check point 1 kinase inhibitors” (Bioorg Med Chem, 2010).
Calls of active or inactive are those of the source. The rule behind the calls is not given here.

Experiments:
[1] = target: T1, Serine/threonine-protein kinase Chk1 (Homo sapiens) (UniProt O14757); test: Inhibition of human recombinant Chk1 at 10 uM
T1 sequence (whole entry): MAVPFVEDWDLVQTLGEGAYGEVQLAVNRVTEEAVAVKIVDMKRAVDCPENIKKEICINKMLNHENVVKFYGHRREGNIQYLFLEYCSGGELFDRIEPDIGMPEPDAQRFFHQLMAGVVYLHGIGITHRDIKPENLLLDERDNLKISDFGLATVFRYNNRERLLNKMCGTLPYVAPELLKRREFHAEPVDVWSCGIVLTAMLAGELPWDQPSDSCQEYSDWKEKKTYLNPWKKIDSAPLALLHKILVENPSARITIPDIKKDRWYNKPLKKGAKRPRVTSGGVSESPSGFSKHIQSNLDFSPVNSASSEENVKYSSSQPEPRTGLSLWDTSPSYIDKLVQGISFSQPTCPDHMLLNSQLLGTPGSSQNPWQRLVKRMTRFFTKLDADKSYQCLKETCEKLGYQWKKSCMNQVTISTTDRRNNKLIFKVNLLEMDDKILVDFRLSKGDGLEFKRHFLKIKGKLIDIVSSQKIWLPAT
Procedure, shortened: (§1)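 Chk1 activity measured by K-LISA checkpoint kit ELISA, following phosphorylation of a Cdc25 substrate peptide. Absorbance read at 450/540 nm. Inhibition calculated from activity with versus without compound. IC50 is the concentration inhibiting peptide phosphorylation. Values are the mean of three separate determinations.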

[2] = test system: CCRF-CEM; test: Cytotoxicity against human CCRF-CEM cells up to 10 uM after 48 hrs; format: functional, cell-based
Procedure, shortened: (§2)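 Cells grown in RPMI 1640 with 10% FBS at 37 °C, 5% CO2. Exponentially growing cells seeded, treated after 24 h with compound for 48 h. Viability read by CCK-8 (2 h development, absorbance 450 nm), expressed as percent of untreated control. Three separate experiments, each in triplicate.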

[3] = test system: ML-1a; test: Cytotoxicity against human ML-1a cells up to 10 uM after 48 hrs; format: functional, cell-based; procedure, shortened: as §2
[4] = target: T2, Serine/threonine-protein kinase Chk1 (Homo sapiens, UniProt O14757); test: Inhibition of human recombinant Chk1; procedure, shortened: as §1
T2 sequence (O14757 whole entry): T1 sequence (whole entry)

[5] = test system: HeLa; test: Cytotoxicity against human HeLa cells assessed as potentiation of SN-38-induced induction of DNA damaging activity at 5 uM after 48 hrs; format: functional
Procedure, shortened: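 HeLa cells kept in MEM with 10% FBS and 1% nonessential amino acids at 37 °C, 5% CO2. Seeded cells treated after 24 h with SN-38, with or without test compound, for 48 h. Live cells measured by CCK-8 (2 h, A450), viability as percent of untreated control. Three experiments in triplicate.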

[6] = target: Serine/threonine-protein kinase Chk2 (Homo sapiens) (UniProt O96017); test: Inhibition of Chk2 at 0.1 uM
Procedure, shortened: (§3)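 Kinase panel run per ProfilerPro kit protocol. Compounds preincubated with enzyme 15 min at room temperature. Reaction started with peptide substrate (fixed 1.5 µM) and ATP at apparent Km, run 90 min, then stopped with termination buffer. Tested in duplicate. Read by microfluidic mobility-shift (Caliper), with product/(product+substrate) ratio as signal.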

[7] = target: Serine/threonine-protein kinase MARK1 (Homo sapiens) (UniProt Q9P0L2); test: Inhibition of MARK1 at 0.1 uM; procedure, shortened: as §3
[8] = Inhibition of CAMK2 at 0.1 uM; procedure, shortened: as §3
[9] = target: T3, Calcium/calmodulin-dependent protein kinase type IV (Homo sapiens) (UniProt Q16566); test: Inhibition of CAMK4 at 0.1 uM; procedure, shortened: as §3
T3 sequence (whole entry): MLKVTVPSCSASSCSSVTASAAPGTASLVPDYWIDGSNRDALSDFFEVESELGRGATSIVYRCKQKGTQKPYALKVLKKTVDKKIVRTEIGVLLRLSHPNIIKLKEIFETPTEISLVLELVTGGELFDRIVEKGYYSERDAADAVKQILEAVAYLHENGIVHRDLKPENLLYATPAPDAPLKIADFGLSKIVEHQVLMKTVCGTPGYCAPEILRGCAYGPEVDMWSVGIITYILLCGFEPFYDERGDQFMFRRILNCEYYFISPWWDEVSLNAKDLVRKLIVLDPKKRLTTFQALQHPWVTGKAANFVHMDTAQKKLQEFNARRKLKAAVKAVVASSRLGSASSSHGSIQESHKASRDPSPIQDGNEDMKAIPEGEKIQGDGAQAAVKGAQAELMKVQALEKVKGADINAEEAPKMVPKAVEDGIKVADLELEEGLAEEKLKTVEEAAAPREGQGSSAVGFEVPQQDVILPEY

[10] = target: T4, 5'-AMP-activated protein kinase subunit beta-1 (Homo sapiens) (UniProt Q9Y478); test: Inhibition of AMPK at 0.1 uM; procedure, shortened: as §3
T4 sequence (whole entry): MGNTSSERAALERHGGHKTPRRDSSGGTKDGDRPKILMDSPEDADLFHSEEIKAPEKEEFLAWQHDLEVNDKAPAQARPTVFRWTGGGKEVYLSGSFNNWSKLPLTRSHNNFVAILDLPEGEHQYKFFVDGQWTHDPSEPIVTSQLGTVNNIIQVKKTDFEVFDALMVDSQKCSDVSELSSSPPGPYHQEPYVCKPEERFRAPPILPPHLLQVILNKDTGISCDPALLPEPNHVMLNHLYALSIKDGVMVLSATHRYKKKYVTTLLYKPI

[11] = target: T5, Aurora kinase A (Homo sapiens) (UniProt O14965); test: Inhibition of aurora A at 0.1 uM; procedure, shortened: as §3
T5 sequence (whole entry): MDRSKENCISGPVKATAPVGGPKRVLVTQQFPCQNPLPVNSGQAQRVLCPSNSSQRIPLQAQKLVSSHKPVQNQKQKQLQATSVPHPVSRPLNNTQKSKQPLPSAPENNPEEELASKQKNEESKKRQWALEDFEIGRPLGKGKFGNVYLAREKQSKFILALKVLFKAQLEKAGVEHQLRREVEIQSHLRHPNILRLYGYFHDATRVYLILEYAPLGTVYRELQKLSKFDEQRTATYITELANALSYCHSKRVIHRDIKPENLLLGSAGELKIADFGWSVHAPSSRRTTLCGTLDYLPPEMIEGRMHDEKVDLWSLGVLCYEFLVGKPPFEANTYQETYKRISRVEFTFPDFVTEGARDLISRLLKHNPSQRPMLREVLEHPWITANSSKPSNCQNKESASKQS

[12] = target: Serine/threonine-protein kinase pim-2 (Homo sapiens) (UniProt Q9P1W9); test: Inhibition of PIM2 at 0.1 uM; procedure, shortened: as §3
[13] = target: T6, Serine/threonine-protein kinase D2 (Homo sapiens) (UniProt Q9BZL6); test: Inhibition of PKD2 at 0.1 uM; procedure, shortened: as §3
T6 sequence (whole entry): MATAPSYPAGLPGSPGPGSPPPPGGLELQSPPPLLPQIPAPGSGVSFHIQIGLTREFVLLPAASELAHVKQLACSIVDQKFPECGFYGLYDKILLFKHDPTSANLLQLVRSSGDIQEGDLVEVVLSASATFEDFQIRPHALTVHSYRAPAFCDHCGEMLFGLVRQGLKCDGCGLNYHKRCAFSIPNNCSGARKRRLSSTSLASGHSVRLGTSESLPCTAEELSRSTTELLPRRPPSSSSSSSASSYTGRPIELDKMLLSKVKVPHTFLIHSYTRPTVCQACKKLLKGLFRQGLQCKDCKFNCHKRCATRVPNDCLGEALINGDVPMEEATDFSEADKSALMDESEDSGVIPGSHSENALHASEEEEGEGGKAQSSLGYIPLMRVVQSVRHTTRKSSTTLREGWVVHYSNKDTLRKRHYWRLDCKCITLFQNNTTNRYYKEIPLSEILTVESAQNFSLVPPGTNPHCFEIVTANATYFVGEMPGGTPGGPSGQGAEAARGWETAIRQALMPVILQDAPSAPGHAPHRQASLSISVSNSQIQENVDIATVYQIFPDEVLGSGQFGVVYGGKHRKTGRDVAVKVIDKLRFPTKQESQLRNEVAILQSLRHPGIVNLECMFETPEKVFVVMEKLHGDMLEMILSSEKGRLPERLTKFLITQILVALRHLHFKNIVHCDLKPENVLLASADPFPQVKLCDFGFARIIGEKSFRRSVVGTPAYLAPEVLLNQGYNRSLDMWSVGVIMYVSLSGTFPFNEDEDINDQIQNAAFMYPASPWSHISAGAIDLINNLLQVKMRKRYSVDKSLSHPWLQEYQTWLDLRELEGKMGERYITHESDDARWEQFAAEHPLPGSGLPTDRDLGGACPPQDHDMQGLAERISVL

Sequence of Serine/threonine-protein kinase pim-2 (Homo sapiens) (Q9P1W9 whole entry, looked up): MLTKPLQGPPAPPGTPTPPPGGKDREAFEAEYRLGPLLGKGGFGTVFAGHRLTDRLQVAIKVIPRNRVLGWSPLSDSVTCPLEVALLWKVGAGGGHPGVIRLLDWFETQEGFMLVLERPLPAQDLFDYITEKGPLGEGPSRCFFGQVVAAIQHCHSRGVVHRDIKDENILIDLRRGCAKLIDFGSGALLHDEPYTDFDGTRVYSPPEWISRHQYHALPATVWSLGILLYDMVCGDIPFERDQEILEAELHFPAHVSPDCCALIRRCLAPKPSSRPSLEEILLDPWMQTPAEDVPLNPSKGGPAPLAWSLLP
Sequence of Serine/threonine-protein kinase MARK1 (Homo sapiens) (Q9P0L2 whole entry, looked up): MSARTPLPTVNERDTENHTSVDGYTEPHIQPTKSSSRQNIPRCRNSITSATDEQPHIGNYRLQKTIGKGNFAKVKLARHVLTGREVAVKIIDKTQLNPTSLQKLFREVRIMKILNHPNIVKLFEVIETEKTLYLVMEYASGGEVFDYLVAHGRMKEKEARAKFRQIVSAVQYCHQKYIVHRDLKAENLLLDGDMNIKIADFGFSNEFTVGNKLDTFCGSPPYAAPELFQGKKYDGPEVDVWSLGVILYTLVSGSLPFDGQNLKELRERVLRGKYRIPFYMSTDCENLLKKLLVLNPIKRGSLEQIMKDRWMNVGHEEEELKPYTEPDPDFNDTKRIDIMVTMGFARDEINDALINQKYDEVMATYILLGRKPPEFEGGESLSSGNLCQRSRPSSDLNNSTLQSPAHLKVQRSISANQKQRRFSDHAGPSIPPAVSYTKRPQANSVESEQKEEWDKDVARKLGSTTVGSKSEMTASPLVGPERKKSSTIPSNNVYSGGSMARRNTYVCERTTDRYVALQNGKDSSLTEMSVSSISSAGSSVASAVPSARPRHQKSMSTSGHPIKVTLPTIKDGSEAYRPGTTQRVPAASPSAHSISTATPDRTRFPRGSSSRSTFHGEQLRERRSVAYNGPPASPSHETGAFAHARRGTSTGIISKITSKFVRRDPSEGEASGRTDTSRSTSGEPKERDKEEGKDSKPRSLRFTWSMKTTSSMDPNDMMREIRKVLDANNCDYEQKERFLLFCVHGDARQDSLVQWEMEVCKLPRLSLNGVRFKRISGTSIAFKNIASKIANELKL
Sequence of Serine/threonine-protein kinase Chk2 (Homo sapiens) (O96017 whole entry): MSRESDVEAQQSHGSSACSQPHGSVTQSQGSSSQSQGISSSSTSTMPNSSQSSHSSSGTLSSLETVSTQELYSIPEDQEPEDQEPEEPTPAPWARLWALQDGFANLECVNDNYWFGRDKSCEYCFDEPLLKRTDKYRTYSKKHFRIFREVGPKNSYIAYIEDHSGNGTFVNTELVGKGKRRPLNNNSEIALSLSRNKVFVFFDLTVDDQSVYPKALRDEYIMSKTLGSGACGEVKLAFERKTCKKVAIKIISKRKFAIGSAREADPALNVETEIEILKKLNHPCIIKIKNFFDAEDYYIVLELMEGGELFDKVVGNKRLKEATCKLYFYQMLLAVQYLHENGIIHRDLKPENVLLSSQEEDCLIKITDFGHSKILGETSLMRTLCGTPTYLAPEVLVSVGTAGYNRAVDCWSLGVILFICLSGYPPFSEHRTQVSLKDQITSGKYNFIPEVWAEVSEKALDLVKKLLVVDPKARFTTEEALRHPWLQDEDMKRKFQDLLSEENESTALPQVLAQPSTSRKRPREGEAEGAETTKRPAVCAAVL

Row | Compound | inhibition [1] [%] | Activity [2] | Activity [3] | IC50 [4] [nM] | also measured
1 | CC(C)(C)OC(=O)c1cc2c(c3c1[nH]c1ccccc13)C(=O)NC2=O | 1 | – | – | – | –
2 | N=C(N)NCCCNC(=O)c1cccc(CNC(=O)c2cc3c(c4c2[nH]c2ccccc24)C(=O)NC3=O)c1 | – | inactive | inactive | 235 | –
3 | Cl.NCCNC(=O)c1cccc(CNC(=O)c2cc3c(c4c2[nH]c2ccc(O)cc24)C(=O)NC3=O)c1 | – | inactive | inactive | 31 | fold change (FC) [5]: 4
4 | NCCCNC(=O)c1cccc(CNC(=O)c2cc3c(c4c2[nH]c2ccc(O)cc24)C(=O)NC3=O)c1 | – | inactive | inactive | 46 | –
5 | O=C1NC(=O)c2c1cc(C(=O)O)c1[nH]c3ccccc3c21 | 46 | – | – | – | –
6 | O=C1NC(=O)c2c1cc(C(=O)NCc1ccccc1)c1[nH]c3ccccc3c21 | 71 | – | – | 9000 | –
7 | N#Cc1ccc(CNC(=O)c2cc3c(c4c2[nH]c2ccccc24)C(=O)NC3=O)cc1 | 46 | – | – | – | –
8 | NCCCNC(=O)c1cccc(CNC(=O)c2cc3c(c4c2[nH]c2ccccc24)C(=O)NC3=O)c1 | – | inactive | inactive | 251 | –
9 | NCCNC(=O)c1cccc(CNC(=O)c2cc3c(c4c2[nH]c2ccccc24)C(=O)NC3=O)c1 | – | inactive | inactive | 336 | –
10 | NC(=O)c1cccc(CNC(=O)c2cc3c(c4c2[nH]c2ccccc24)C(=O)NC3=O)c1 | 83 | inactive | inactive | 448 | inhibition [6]: Active; inhibition [7]: Active; inhibition [8]: Active; inhibition [9]: Active; inhibition [10]: Active; inhibition [11]: Active; inhibition [12]: Active; inhibition [13]: Active
11 | N=C(N)NCCNC(=O)c1cccc(CNC(=O)c2cc3c(c4c2[nH]c2ccccc24)C(=O)NC3=O)c1 | – | inactive | inactive | 123 | –
12 | N=C(N)NCCCNC(=O)c1cccc(CNC(=O)c2cc3c(c4c2[nH]c2ccc(O)cc24)C(=O)NC3=O)c1 | – | inactive | inactive | 22 | –
13 | N=C(N)NCCNC(=O)c1cccc(CNC(=O)c2cc3c(c4c2[nH]c2ccc(O)cc24)C(=O)NC3=O)c1 | – | inactive | inactive | 2.8 | –
14 | NC(=O)c1ccc(CNC(=O)c2cc3c(c4c2[nH]c2ccccc24)C(=O)NC3=O)cc1 | 27 | – | – | – | –
15 | N#Cc1cccc(CNC(=O)c2cc3c(c4c2[nH]c2ccccc24)C(=O)NC3=O)c1 | 48 | – | – | – | –
16 | CN[C@@H]1C[C@H]2O[C@@](C)([C@@H]1OC)n1c3ccccc3c3c4c(c5c6ccccc6n2c5c31)C(=O)N[C@H]4O | – | inactive | inactive | – | –
